Results published in ChEMBL document CHEMBL4765448, “Multiple biological active 4-aminopyrazoles containing trifluoromethyl and their 4-nitroso-precursors: Synthesis and evaluation” (Eur J Med Chem, 2020).
Values after ≈ are worked out from the molar mass of the structure shown. Active and inactive are the calls of the source. The rule behind the calls is not given here.

Key:
Neisseria gonorrhoeae = test: Antibacterial activity against Neisseria gonorrhoeae; format: functional
Escherichia coli = test: Antibacterial activity against Escherichia coli; format: functional
Klebsiella pneumoniae = test: Antibacterial activity against Klebsiella pneumoniae; format: functional
Citrobacter braakii = test: Antibacterial activity against Citrobacter braakii; format: functional
Proteus vulgaris = test: Antibacterial activity against Proteus vulgaris; format: functional
Serratia marcescens = test: Antibacterial activity against Serratia marcescens; format: functional
Shigella flexneri = test: Antibacterial activity against Shigella flexneri; format: functional
Pseudomonas aeruginosa = test: Antibacterial activity against Pseudomonas aeruginosa; format: functional
Streptococcus pyogenes = test: Antibacterial activity against Streptococcus pyogenes; format: functional
Staphylococcus aureus = test: Antibacterial activity against Staphylococcus aureus; format: functional
Trichophyton rubrum = test: Antifungal activity against Trichophyton rubrum; format: functional
Nannizzia gypsea = test: Antifungal activity against Trichophyton gypseum; format: functional
Trichophyton tonsurans = test: Antifungal activity against Trichophyton tonsurans; format: functional
Trichophyton violaceum = test: Antifungal activity against Trichophyton violaceum; format: functional
[1] = tested on: Trichophyton interdigitale; test: Antifungal activity against Trichophyton mentagrophytes var. interdigitale; format: functional
Epidermophyton floccosum = test: Antifungal activity against Epidermophyton floccosum; format: functional
Microsporum canis = test: Antifungal activity against Microsporum canis; format: functional
Candida albicans = test: Antifungal activity against Candida albicans; format: functional
Rattus norvegicus [2] = test: Analgesic activity in rat assessed as prolongation of latency period at 25 mg/kg, ip measured after 1 hr by hot-plate test relative to control; format: functional, organism-based
Method in brief: (§1)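 Hot-plate test in rats. Compounds were given by intraperitoneal injection. Latency was read at 1 h and, for some compounds, also at 2 h after dosing. Results are expressed as % prolongation of the latent period versus vehicle-treated control. Significance was given as p-values.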

Rattus norvegicus [3] = test: Antiinflammatory activity in rat model of carrageenan-induced paw edema assessed as inhibition of hind paw swelling at 25 mg/kg, ip measured after 5 hrs; format: functional, organism-based
[4] = Acute toxicity in mouse at 300 mg/kg, ip administered as single dose; format: organism-based; conditions: in vivo
Method in brief: (§2)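 Mice, single intraperitoneal dose, following OECD Guideline for testing of chemicals; three mice per dose level; doses tested 10–300 mg/kg. Read-out is the number of survivors out of 3, used to estimate the expected LD50 range.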

Rattus norvegicus [5] = test: Antiinflammatory activity in rat model of carrageenan-induced paw edema assessed as inhibition of hind paw swelling at 10 mg/kg, ip measured after 1 hr relative to control; format: functional
Rattus norvegicus [6] = test: Antiinflammatory activity in rat model of carrageenan-induced paw edema assessed as inhibition of hind paw swelling at 10 mg/kg, ip measured after 3 hrs relative to control; format: functional
Rattus norvegicus [7] = test: Analgesic activity in rat assessed as prolongation of latency period at 10 mg/kg, ip measured after 1 hr by hot-plate test relative to control; format: functional; method in brief: as §1
[8] = Acute toxicity in mouse at 70 mg/kg, ip administered as single dose; format: organism-based; conditions: in vivo; method in brief: as §2
[9] = tested on: Mycobacterium tuberculosis; test: Antitubercular activity against Mycobacterium tuberculosis H37Rv; format: functional
Method in brief: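 Mycobacterium tuberculosis strain H37Rv; minimum inhibitory concentration (MIC) taken as the lowest level needed to inhibit bacterial growth; isoniazid and pyrazinamide served as reference drugs.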

[10] = Antioxidant activity assessed as trolox equivalent of ABTS radical scavenging activity measured after 1 hr by UV-vis spectrophotometric method; format: functional
Method in brief: (§3)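 ABTS cation-radical decolorization was read spectrophotometrically as the fall in absorbance after 1 h. Trolox was the reference. TEAC was taken as the ratio of concentration-response slopes, test/Trolox, and IC50 was also derived. Data are mean ± SEM, n = 3.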

[11] = Antioxidant activity assessed as AAPH scavenging activity by measuring residual fluorescence at 10 uM measured at 1 min interval for 30 mins by ORAC fluorescein assay relative to control; format: functional
Method in brief: (§4)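 ORAC-FL assay with fluorescein as the probe and AAPH as the peroxyl radical generator. The loss of fluorescence over time was followed, and the result is given as % fluorescence restored at 10 and 50 µM. Each value is the mean of two independent experiments.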

[12] = Antioxidant activity assessed as AAPH scavenging activity by measuring residual fluorescence at 50 uM measured at 1 min interval for 30 mins by ORAC fluorescein assay relative to control; format: functional; method in brief: as §4
Erythrocyte [13] = test: Antioxidant activity in human erythrocytes assessed as protection against AAPH-induced hemolysis at 50 uM preincubated for 20 mins followed by AAPH addition and measured after 2 hrs by spectrophotometric method relative to control; format: functional; conditions: time 140 min, 2.333 h
Method in brief: (§5)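 Erythrocyte hemolysis assay with AAPH as the free-radical initiator, testing 50 and 400 µM. Results are expressed as relative protection of membranes against oxidative damage, each the mean of two independent experiments.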

Erythrocyte [14] = test: Antioxidant activity in human erythrocytes assessed as protection against AAPH-induced hemolysis at 400 uM preincubated for 20 mins followed by AAPH addition and measured after 2 hrs by spectrophotometric method relative to control; format: functional; conditions: time 140 min, 2.333 h; method in brief: as §5
HeLa = test: Cytotoxicity against human HeLa cells; format: functional, cell-based; conditions: for IC50: Homo sapiens, HeLa, read-out: IC50
NHDF = test: Cytotoxicity against HDF cells; format: cell-based, Homo sapiens
[15] = Selectivity index, ratio of IC50 for HDF cells to IC50 for human HeLa cells; format: toxicity; conditions: HDF cells versus HeLa cells, read-out: Ratio IC50
Rattus norvegicus [16] = test: Antiinflammatory activity in rat model of carrageenan-induced paw edema assessed as inhibition of hind paw swelling at 15 mg/kg, ip measured after 1 hr relative to control; format: functional
Rattus norvegicus [17] = test: Antiinflammatory activity in rat model of carrageenan-induced paw edema assessed as inhibition of hind paw swelling at 15 mg/kg, ip measured after 3 hrs relative to control; format: functional
Rattus norvegicus [18] = test: Analgesic activity in rat assessed as prolongation of latency period at 15 mg/kg, ip measured after 1 hr by hot-plate test relative to control; format: functional; method in brief: as §1
Rattus norvegicus [19] = test: Antiinflammatory activity in rat model of carrageenan-induced paw edema assessed as inhibition of hind paw swelling at 15 mg/kg, ip measured after 5 hrs; format: functional, organism-based
[20] = Acute toxicity in mouse at 60 mg/kg, ip administered as single dose; format: organism-based; conditions: in vivo; method in brief: as §2
[21] = Antioxidant activity assessed as ABTS radical scavenging activity measured after 1 hr by UV-vis spectrophotometric method; format: functional; method in brief: as §3
Rattus norvegicus [22] = test: Analgesic activity in rat assessed as prolongation of latency period at 15 mg/kg, ip measured after 2 hrs by hot-plate test relative to control; format: functional; method in brief: as §1
[23] = Acute toxicity in ip dosed mouse administered as single dose; format: organism-based; conditions: in vivo; method in brief: as §2

| SMILES | MIC (Neisseria gonorrhoeae) [mg/L] | MIC (Escherichia coli) [mg/L] | MIC (Klebsiella pneumoniae) [mg/L] | MIC (Citrobacter braakii) [mg/L] | MIC (Proteus vulgaris) [mg/L] | MIC (Serratia marcescens) [mg/L] | MIC (Shigella flexneri) [mg/L] | MIC (Pseudomonas aeruginosa) [mg/L] | MIC (Streptococcus pyogenes) [mg/L] | MIC (Staphylococcus aureus) [mg/L] | MIC (Trichophyton rubrum) [mg/L] | MIC (Nannizzia gypsea) [mg/L] | MIC (Trichophyton tonsurans) [mg/L] | MIC (Trichophyton violaceum) [mg/L] | MIC [1] [mg/L] | MIC (Epidermophyton floccosum) [mg/L] | MIC (Microsporum canis) [mg/L] | MIC (Candida albicans) [mg/L] | Activity [4] | Activity [10] | further results |
| --- | --- | --- | --- | --- | --- | --- | --- | --- | --- | --- | --- | --- | --- | --- | --- | --- | --- | --- | --- | --- | --- |
| Cc1ccc(-c2c(N=O)c(C(F)(F)F)nn2-c2ccc(S(N)(=O)=O)cc2)cc1 | 31.2 (≈ 76 µM) | > 250 | > 250 | > 250 | > 250 | > 250 | > 250 | > 250 | > 250 | > 250 | 200 (≈ 487 µM) | 200 (≈ 487 µM) | 200 (≈ 487 µM) | > 200 | 200 (≈ 487 µM) | 200 (≈ 487 µM) | 200 (≈ 487 µM) | > 200 | Non-Toxic |  | Activity (Rattus norvegicus [2]): inactive; Activity (Rattus norvegicus [3]): inactive |
| O=C(O)Cc1ccccc1Nc1c(Cl)cccc1Cl [DICLOFENAC] |  |  |  |  |  |  |  |  |  |  |  |  |  |  |  |  |  |  |  |  | inhibition in vivo at 10 mg/kg (Rattus norvegicus [5]): 53.9%; inhibition in vivo at 10 mg/kg (Rattus norvegicus [6]): 61.8%; Activity (Rattus norvegicus [7]): 57.1%; Activity [8]: Non-Toxic |
| Cl.Cn1nc(C(F)(F)F)c(N)c1-c1ccccc1 | > 250 | > 250 | > 250 | > 250 | > 250 | > 250 | > 250 | > 250 | > 250 | > 250 | 200 | > 200 | > 200 | 200 | > 200 | 200 | 200 | > 200 |  | inactive | MIC [9]: 12.5 mg/L; Activity [11]: 38.2%; Activity [12]: 79%; fold change (FC) (Erythrocyte [13]): 1.19; fold change (FC) (Erythrocyte [14]): 1.11; Activity (HeLa): Dose-dependent effect; IC50 (HeLa): 0.074 µM; IC50 (NHDF; nhdf): Not Active; selectivity ratio [15]: > 1350; inhibition in vivo at 15 mg/kg (Rattus norvegicus [16]): 54.3%; inhibition in vivo at 15 mg/kg (Rattus norvegicus [17]): 32.9%; Activity (Rattus norvegicus [18]): 100.74%; Activity (Rattus norvegicus [19]): Active; Activity [20]: Non-Toxic |
| Cc1ccc(C2=NN(c3ccc(S(N)(=O)=O)cc3)C(O)(C(F)(F)F)/C2=N/O)cc1 (stereo not given) |  |  |  |  |  |  |  |  |  |  |  |  |  |  |  |  |  |  | Non-Toxic | 0.48 equiv | IC50 [21]: 45.3 µM; Activity [11]: 38.5%; Activity [12]: 59.4%; fold change (FC) (Erythrocyte [13]): 1.09; fold change (FC) (Erythrocyte [14]): 1.08; Activity (HeLa): Dose-dependent effect; IC50 (HeLa): 7.23 µM; IC50 (NHDF; Homo sapiens, NHDF, read-out: IC50): 99.3 µM; selectivity ratio [15]: 13.7; inhibition (Rattus norvegicus [16]): inactive; inhibition (Rattus norvegicus [17]): inactive; Activity (Rattus norvegicus [18]): 58.9%; Activity (Rattus norvegicus [22]): 96.55%; Activity (Rattus norvegicus [19]): Active; LD50 [23]: > 300 mg/kg |
